Screens from PubChem BioAssay.
HUVEC inhibit: inhibitors of human endothelial cell proliferation. HUVEC proliferation, CellTiter-Glo luminescence, 72 h; stronger effect = lower value. viability, % at 10 µM (by protocol). hit rate 1.1% among 86,000. AID 648;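 active = viability at or below 30%; inactive = viability above 30%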;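 note: 100% = median luminescence of DMSO-only cell control wells on each plate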
PTEN del growth: PTEN-deleted cell growth suppression; HCT116 PTEN-null viability, CellTiter-Glo, 60 h; stronger effect = lower value; AID 827; viability, % at 10 µM; hit rate 1.2% among 140,000;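 active = viability at or below a set limit, 4 SD under the median of all tested compounds, cut at about 3.7% in these data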;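 note: PTEN knockout HCT116 line with beta catenin targeted HCT116 as companion control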
Fibroblast inh: blocks proliferation of human lung fibroblasts | LL 47 human lung fibroblast viability, ATP luminescence; stronger effect = lower value | viability, % at 10 µM | hit rate 1.1% among 85,000;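 active = viability at or below 50% in the single dose screen; inactive = viability above 50%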;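 note: compound exposure lasted 72 h before the ATP readout; 100% = median luminescence of untreated cell-only wells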
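material = human LL 47 lung fibroblast cells | dosing = compounds added from tenfold dosing solution, 0.1% DMSO final | timing = overnight cell rest, 72 h compound treatment at 37 °C | measured by = CellTiter-Glo luminescence measuring cellular ATP | evaluation = % viability versus median cells-only luminescence | control set = cell-only wells, no compound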
Cav32 inh: inhibitors of human Cav3.2 T-type calcium channel. AID 449739. hit rate 4% among 100,000. B-score at 10 µM. Cav3.2-expressing cells, Fluo-4 calcium fluorescence FDSS; stronger effect = lower value. O95180;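 active = single-dose well whose peak fluorescence ratio is a statistical outlier from its plate by either plate-standardised score or position-corrected B-score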
H69AR growth 86K: blocks growth of human H69AR lung tumor cells | H69AR lung tumor viability, ATP luminescence, 72 h; stronger effect = lower value | viability, % at 10 µM | hit rate 6% among 85,000;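 active = viability at or below 40%; inactive = viability above 40%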;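 note: multidrug resistant small cell line overexpressing MRP-1 efflux transporter; 100% = mean luminescence of untreated control wells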
bCat KO growth: beta-catenin-lacking colon tumor cell growth suppression. hit rate 1.5% among 140,000. viability, % at 10 µM. AID 818. HCT116 beta-catenin knockout viability, CellTiter-Glo, 60 h; stronger effect = lower value;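 active = viability at or under a set limit, the compound median less 4 SD, cut at about 6% in these data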;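 note: 0% = Hyamine 1622 control at 20 µM and 100% = untreated cell control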
Active calls of the source: *; . = no result given. Compounds with a hit are over-represented: about 7.1% of the library has one in this group of screens.

SMILES | HUVEC inhibit | PTEN del growth | Fibroblast inh | Cav32 inh | H69AR growth 86K | bCat KO growth
CC(C)C[C@H](NC(=O)c1nc[nH]c1C(=O)N1CCN(c2ccccc2)CC1)C(=O)OCc1ccccc1 | . | . | . | -0.93 | . | .
CCCCN(CC)S(=O)(=O)c1ccc(C(=O)Nc2nnc(-c3ccccc3Cl)o2)cc1 | 3.3* | 16 | 75 | -3 | 27* | 16
CCOC(=O)c1ccc(NC(=O)CN(Cc2ccc(Cl)cc2)S(C)(=O)=O)cc1 | 97 | 87 | 97 | -3.4 | 41 | 87
O=C(Nc1nnc(-c2ccccc2)o1)c1cc(Cl)sc1Cl | . | 88 | . | . | . | 86
Cc1ccc(S(=O)(=O)c2c(COC(=O)c3ccc(Cl)cc3)c(-c3ccccc3)nn2C)cc1 | 53 | 59 | 76 | -2.5 | 41 | 55
COc1ccc2c(c1)c(=O)oc1cc(OCC(=O)N3CCC(C)CC3)ccc12 | 64 | 91 | 97 | -0.059 | 79 | 96
CCc1ccc(-n2nc3ccc(NC(=O)c4ccc5c(c4)OCO5)cc3n2)cc1 | 76 | 75 | 91 | -0.44 | 20* | 78
CC(=O)C(N=Nc1ccccc1)(Sc1nnc(-c2ccccc2)n1-c1ccccc1)C(C)=O | . | 48 | . | -4.4* | . | 58
Cc1ccc(Cl)cc1NC(=O)CSC(N)=O | 84 | 96 | 105 | -4.1 | 7.6* | 97
Cc1cc(OCc2nc(-c3ccc(NC(=O)c4cccnc4)cc3)no2)ccc1Cl | . | 70 | . | 0.27 | . | 52
CCOC(=O)Cn1c(=NC(=O)c2ccc([N+](=O)[O-])s2)sc2ccccc21 | . | 29 | . | . | . | 49
Cc1ccc(-c2nn(-c3ccccc3)c3[nH]c(=O)c(CNCCN(C)C)cc23)cc1 | 43 | . | 74 | . | 17* | .
COc1ccc(-c2nc3c(c(=O)[nH]c(=O)n3Cc3ccccc3)n2Cc2ccccc2)cc1 | . | 67 | . | -6.4* | . | 67
CS(=O)(=O)N(CC(=O)N1CCN(c2ccccc2)CC1)c1ccc(Cl)c(C(F)(F)F)c1 | 77 | 68 | 90 | -5.3* | 109 | 79
Cc1nc(-c2ccccc2)sc1C1(C)CC(c2cccc([N+](=O)[O-])c2)=NO1 (centres undefined) | . | . | . | 0.081 | . | .
COc1ccc(-c2oc3ncnc(NCCCN4CCOCC4)c3c2-c2ccc(OC)cc2)cc1 | 44 | 58 | 60 | 0.036 | 5.7* | 49
CCC(=O)Nc1nc2ccc(S(C)(=O)=O)cc2s1 | 87 | 85 | 93 | -0.42 | 56 | 91
CCOc1ccc(N2C(=O)/C(=C\c3ccccc3OC)S(=O)(=O)C2c2cccc([N+](=O)[O-])c2)cc1 (centres undefined) | . | 90 | . | . | . | 80
COc1ccc(CCNc2oc(COc3ccccc3F)nc2C#N)cc1 | 72 | 96 | 104 | -5.9* | 93 | 94
O=C1CC(N2CCN(c3ccccn3)CC2)C(=O)N1CC(c1ccccc1)c1ccccc1 (centres undefined) | 93 | 83 | 89 | -6.3* | 84 | 84
CCn1cc(CNC(=O)c2cc(-c3cc(OC)ccc3OC)nc3ccccc23)c(C)n1 | . | 88 | . | . | . | 92
N#C/C(=C\Nc1ccccc1O)c1nc2ccccc2o1 | . | 16 | . | . | . | 22
CCCC(=O)NC(Nc1cccc(C(F)(F)F)c1)C(Cl)(Cl)Cl (centres undefined) | . | 54 | . | -5* | . | 60
Cc1ccc(S(=O)(=O)N2CCN(S(=O)(=O)N3CCCCC3)CC2)cc1 | 89 | 99 | 90 | -0.41 | 91 | 106
Cc1ccc(C2(C)NC(=O)N(CCOc3ccccc3)C2=O)cc1 (centres undefined) | 101 | 95 | 97 | -3.3* | 89 | 103
SMILES | HUVEC inhibit | PTEN del growth | Fibroblast inh | Cav32 inh | H69AR growth 86K | bCat KO growth
Cc1ccc(S(=O)(=O)N(CCC(=O)O)c2ccccc2)cc1 | . | 93 | . | . | . | 90
CC1CCCCC1NC(=O)c1ccc(N2CCCC2=O)cc1 (centres undefined) | 103 | 100 | 98 | -5.1* | 105 | 91
O=C(COc1ccccc1)n1nc(-c2ccc(Cl)cc2)nc1NCc1ccco1 | 58 | 62 | 74 | -0.03 | 12* | 45
OC1CN=C2C=CC=CN2C1 (centres undefined) | 95 | 90 | . | -7.4* | 104 | 100
Cc1occc1-c1nnc(SCC(=O)c2ccc(F)cc2)n1Cc1ccco1 | 90 | 75 | 98 | -2.3 | 103 | 83
Cc1ccsc1/C=N/n1c(COc2ccccc2)n[nH]c1=S | . | 83 | . | . | . | 99
CCN(CCNC(=O)C1CCN(Cc2nc(-c3ccc(Cl)cc3)oc2C)CC1)c1ccccc1 | 3.9* | 1.6* | 63 | -8.4* | 7.3* | 1.1*
O=c1oc2c3c4c(cc2c(C(F)(F)F)c1CCN1CCOCC1)CCCN4CCC3 | 59 | 96 | 89 | -6.6* | 67 | 87
